Data: PubChem BioAssay AID720508 (The Scripps Research Institute Molecular Screening Center, 2013)
In all, about 370,000 compounds went through this assay and about 500 (0.14%) were called active. This is one part of a sample in which actives are shown more often than they occur. Unmarked numbers belong to inactive results.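 Rule for the calls: active = inhibition above the mean of compounds falling within the control limits plus 3 SD of them (cut at about 14% in these data); inactive = the rest.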

Target: Fibrinogen beta chain (Homo sapiens) (UniProt P02675)
Assay: inhibitors of Tn7 peptide binding to fibrin DD(E), primary screen, biochemical, fluorescence polarization, human fibrin, Tn7 probe (AID 720508);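 note: 0% = plate median of compound wells and 100% = 10 µM Aha-Tn7 peptide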
Conditions: FP displacement of FITC-Tn7 peptide from fibrin DD(E); at 8.3 µM; stronger effect = higher value; 0% = median of compound wells per plate
In short: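 Assay system: human fibrin DD(E) protein / Input: 2 µM fibrin DD(E) / Benchmarks: high control of 10 µM Aha-Tn7 peptide / Measured by: fluorescence polarization of the labelled Tn7 tracer / Medium: Tris buffer with calcium and detergent, pH 7.8 / Timing: 10 min compound pre-incubation, 3 h probe incubation at room temperature / Repeats: one replicate per compound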

Sequence of Fibrinogen beta chain (Homo sapiens) (P02675 whole entry, looked up): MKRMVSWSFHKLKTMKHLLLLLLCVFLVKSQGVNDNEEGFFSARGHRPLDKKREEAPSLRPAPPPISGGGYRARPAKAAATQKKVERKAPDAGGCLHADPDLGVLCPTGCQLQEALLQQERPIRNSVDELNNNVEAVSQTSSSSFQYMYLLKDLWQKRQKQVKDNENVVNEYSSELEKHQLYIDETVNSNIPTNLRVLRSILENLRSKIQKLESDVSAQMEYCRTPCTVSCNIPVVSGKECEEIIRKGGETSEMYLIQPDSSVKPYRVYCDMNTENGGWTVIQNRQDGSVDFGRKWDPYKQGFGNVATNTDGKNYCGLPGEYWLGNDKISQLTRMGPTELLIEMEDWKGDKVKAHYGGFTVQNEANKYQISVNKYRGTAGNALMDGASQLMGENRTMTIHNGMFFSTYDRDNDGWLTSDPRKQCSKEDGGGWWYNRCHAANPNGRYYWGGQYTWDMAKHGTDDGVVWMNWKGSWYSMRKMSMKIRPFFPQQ

Compared with `O=C(NCc1ccco1)C1CCCN1S(=O)(=O)c1ccccc1C(F)(F)F` (stereo not drawn), `OCC1(Cc2ccccc2C(F)(F)F)CCN(Cc2ccncc2)CC1` is lower in inhibition: -1.12% for the first, -3.68% for the second.

Going from `COc1ccc(NC2CC(=O)N(C)C2=O)cc1` (stereo not drawn) to `CCC(c1ccc(NC(=O)OC(C)(C)C)cc1)c1cc(OC)cc(OC)c1` (stereo not drawn), the inhibition falls from 0.3% to -0.44%.

First: CCC1CCCCN1C(=S)Nc1ccc(SC(F)F)cc1 (stereo not drawn)
Second: COc1cc(C(=S)NC2CCCCC2)ccc1O
The inhibition of the first is higher: 5.34% for the first, 2.78% for the second.

Going from `C[N+]1(CCNC(=O)/C=N/O)CCCCC1` to `CC(=O)CC(CC(=O)NC1CCCCC1)c1ccccc1` (stereo not drawn), the inhibition rises from 1.46% to 4.93%.

Going from `COc1ccc(C)cc1NC(=S)N1CCOCC1` to `Cc1ccc(C)c(NS(=O)(=O)c2c(C)[nH]c(C)c2C(=O)N2CCCCC2)c1`, the inhibition falls from -0.49% to -9.23%.

Going from `COC(=O)[C@]12CCCCC=C1N(Cc1ccc(Cl)cc1Cl)C(=O)[C@H](CC(=O)NCc1cccc3ccccc13)C2` to `COC(=O)[C@]12CCCCC=C1N(Cc1ccco1)C(=O)[C@H](CC(=O)NCC1CCCCC1)C2`, the inhibition rises from -3.23% to 6.36%.

First: Cn1c(=O)cc(OCCCC(=O)N2CCN(c3ccccn3)CC2)c2ccccc21
Second: Cn1c(=O)[nH]c(=O)c2c1nc(CN1CCN(c3ccccc3F)CC1)n2CCc1ccccc1
The inhibition of the first is lower: 2.1% for the first, 6.89% for the second.

First: OCCn1c(-c2ccccc2)csc1=Nc1ccccc1
Second: NNC(=O)CNC(c1ccccc1)c1cc(Cl)ccc1NC(=O)c1ccccc1 (stereo not drawn)
The inhibition of the first is higher: 5.44% for the first, 2.82% for the second.

Going from `C=CCOc1cccc(C2C(C(=O)c3ccc(C)o3)=C(O)C(=O)N2CCN2CCOCC2)c1` (stereo not drawn) to `C=CCOc1c2ccc(C(=O)N(CC)c3ccc(OC)cc3)cc2nn1C`, the inhibition rises from 0.33% to 1.93%.

Compared with `Cc1cc(C)n2c(Nc3c(C)cccc3C)c(CCc3ccccc3)nc2n1`, `COc1cccc(NC(=O)CN(C)CC(=O)c2c(N)n(Cc3ccccc3)c(=O)n(C)c2=O)c1` is lower in inhibition: 10.1% for the first, -1.38% for the second.

Going from `O=S(=O)(c1ccc(-c2ccno2)s1)N1CCCCC1` to `N#CCCN1CCN(S(=O)(=O)c2ccc(S(=O)(=O)N3CCCC3)cc2)CC1`, the inhibition rises from -8.93% to 3.06%.

Compared with `O=[N+]([O-])/C=C/c1ccc2c(ccn2Cc2ccccc2)c1`, `CCOC(=O)C1(S(=O)(=O)c2ccc(Cl)cc2)CCN(Cc2ccccc2)CC1` is higher in inhibition: 0.19% for the first, 7.42% for the second.

First: O=S(=O)(NCC1CCCO1)c1cnc(Cl)c(Cl)c1 (stereo not drawn)
Second: Cc1ccc(S(=O)(=O)N2CCC(C(=O)NCCC3=CCCCC3)CC2)cc1C
The inhibition of the first is higher: 0.79% for the first, 0.25% for the second.

Going from `O=C(COC(=O)c1ccc(N2CCCC2=O)cc1)c1ccc(OC(F)F)cc1` to `CCOC(=O)c1ccc(NC(=O)c2ccc(NC(=O)C3CCCO3)cc2)cc1` (stereo not drawn), the inhibition rises from -9.52% to 8.18%.

Going from `COc1cc(OC)cc(C(=O)NNC(=O)CNC(=O)c2ccc(Br)o2)c1` to `COc1cc(OC)cc(C(=O)NCC(=O)OCc2csc(-c3ccccc3)n2)c1`, the inhibition falls from 3.03% to 1.99%.

Compared with `CC(C)c1nnc(NC(=O)CCC(=O)N2CCN(c3cccc(Cl)c3)CC2)s1`, `O=C(CCNS(=O)(=O)c1cccs1)N1CCN(c2ccc(F)cc2)CC1` is higher in inhibition: 3.33% for the first, 3.48% for the second.

Compared with `O=C(Nc1ccc2c(c1)OCO2)c1sc2cc(Cl)ccc2c1Cl`, `Cc1cc(Cl)ccc1C(=O)C1CCCN(C(=O)c2ccc3c(c2)OCO3)C1` (stereo not drawn) is lower in inhibition: 6.59% for the first, -13.3% for the second.

Going from `CN1CCc2ccccc2C1Cc1ccccc1NC(=O)c1sc2ccccc2c1Cl` (stereo not drawn) to `Cc1ccc(-n2c(SCC(=O)Nc3cccc4ccccc34)nnc2-c2ccccn2)cc1`, the inhibition rises from -2.71% to 1.64%.

Going from `O=C(COC(=O)c1ccccc1NC(=O)c1ccco1)Nc1ccc2c(c1)OC(F)(F)O2` to `CCOC(=O)c1ccc(NC(=O)c2c(NCc3ccccc3)[nH]c(=O)[nH]c2=O)cc1`, the inhibition rises from -0.79% to 1.03%.

Compared with `N#Cc1cccc(CSc2ncnc(N)n2)c1`, `N#Cc1cccc(CN2CCC(=O)N(CCO)CC2)c1` is higher in inhibition: -4.53% for the first, 7.16% for the second.

Going from `CCOc1ccc(NC(=O)CCS(=O)(=O)c2ccc3c(c2)CCCN3C(=O)CC)cc1` to `COc1ccc(OCCCC(=O)Nc2cccc(S(=O)(=O)N3CCCCCC3)c2)cc1`, the inhibition rises from -5.9% to 6.07%.

Going from `COc1ccccc1-c1sc2ccccc2c1C#CC1(O)CCCCC1` to `Nc1nc(Br)c2ccccc2c1-c1ccc(F)cc1`, the inhibition falls from 1.77% to -1.53%.

Compared with `C[C@H](CO)N1C[C@H](C)[C@@H](CN(C)S(=O)(=O)c2ccc(F)cc2)Oc2ccc(NC(=O)CCC(F)(F)F)cc2C1=O`, `Cc1ccc(NS(=O)(=O)c2ccc3c(c2)NC(=O)CO3)cc1` is higher in inhibition: -0.61% for the first, 2.86% for the second.

First: COc1ccc(NC(=O)CN(C)C(=O)c2cccc(S(=O)(=O)N3CCN(c4ccccc4)CC3)c2)cc1
Second: COc1ccc(-n2c(SCC(=O)Nc3ccccc3-c3ccccc3)nnc2-c2cccnc2)cc1
The inhibition of the first is lower: -8.03% for the first, 6.88% for the second.

Compared with `CCCc1nc2c3ccccc3ccn2c1Cc1ccccc1C(F)(F)F`, `N#Cc1nc(Cc2cccc3ccccc23)oc1NCc1ccc2c(c1)OCO2` is lower in inhibition: 6.59% for the first, 4.95% for the second.

Compared with `O=C(/C=C/c1ccc([N+](=O)[O-])cc1)NCCSCc1ccco1`, `CC(Oc1ccccc1)C(=O)Nc1oc(-c2ccco2)c(-c2ccco2)c1C#N` (stereo not drawn) is higher in inhibition: 1.56% for the first, 2.07% for the second.

First: C=CCn1c(SCC(=O)c2c(N)n(C)c(=O)n(C)c2=O)nc2sc(CC)cc2c1=O
Second: CC(C)[C@@H](C(=O)OCC(=O)c1ccc2c(c1)NC(=O)CO2)N1C(=O)c2ccccc2C1=O
The inhibition of the first is higher: 3.02% for the first, -6.7% for the second.

First: CC1(C)CC(=O)c2sc(N)nc2C1
Second: COc1ccc(Br)c2c1C(=O)CC2
The inhibition of the first is higher: -0.75% for the first, -5.83% for the second.

Going from `Cc1cc(C)cc(N(CCC#N)C(=O)CN2C(=O)NC3(CCCC3)C2=O)c1` to `CC12CCC(C(=O)N(CCC#N)CCC#N)(CC1=O)C2(C)C` (stereo not drawn), the inhibition rises from -4.5% to 1.78%.

First: N#CCSc1ccccc1NC(=O)CN1C(=O)NC(CCc2ccccc2)C1=O (stereo not drawn)
Second: COC(=O)c1sccc1NC(=O)CSc1ccccc1NS(=O)(=O)c1cc(Cl)ccc1Cl
The inhibition of the first is lower: -8.31% for the first, 0.88% for the second.

First: O=C(CCN1C(=O)c2ccncc2C1=O)Nc1cc(F)ccc1F
Second: CCc1nc2c(OCc3ccc(F)c(F)c3)cccn2c1N(C)C(=O)c1ccco1
The inhibition of the first is lower: 6.34% for the first, 7.1% for the second.

First: Oc1ccccc1-c1cc(-c2ccc(Cl)cc2)n[nH]1
Second: COc1ccc(-n2c(SCC(=O)Nc3sc4c(c3C#N)CCCC4)nnc2-c2ccc(O)cc2)cc1
The inhibition of the first is higher: -0.94% for the first, -4.29% for the second.

Going from `CC(C)CCN1CCN=C1N(C)C` to `CC(Sc1ccc(S(=O)(=O)N2CCN(C)CC2)cn1)C(=O)NC1CCCC(C)C1C` (stereo not drawn), the inhibition rises from -8.21% to 4.47%.

Compared with `OC(c1nc2ccc(F)cc2[nH]1)C(O)c1nc2ccc(F)cc2[nH]1` (stereo not drawn), `COc1cc2nc(CN(C)Cc3ccc(F)cc3)[nH]c(=O)c2cc1OC` is lower in inhibition: -4.03% for the first, -5.44% for the second.

Compared with `CCOC(=O)N1CCC(=NNC(N)=O)CC1`, `CCCC(=O)N1CCC(CCC(=O)NC2CC2)CC1` is lower in inhibition: 0.3% for the first, -7.44% for the second.

Compared with `CCOC(=O)C=Cc1ccc(C(=O)OCC)[nH]1`, `CCCCOC(=O)NCN1C(=O)C2C3C=CC(C3)C2C1=O` (stereo not drawn) is higher in inhibition: -0.66% for the first, 12.4% for the second.

Going from `COc1cc(C(=O)NN(CCC#N)C2=NS(=O)(=O)c3ccccc32)cc(OC)c1OC` to `CCC(C)N1CC(=O)N2Cc3[nH]c4ccccc4c3C[C@H]2C1=O` (stereo partly drawn), the inhibition rises from -4.12% to -0.72%.

Going from `O=C(c1ccc(OC2CCN(C(=O)c3cccnc3)CC2)cc1)N1CCCCCC1` to `O=C(Nc1cccc(C(=O)NC2CC2)c1)c1ccc(F)c(S(=O)(=O)N2CCOCC2)c1`, the inhibition rises from 3.65% to 6.51%.

Compared with `O=C(Cn1cnc2c(nnn2Cc2ccc(F)cc2)c1=O)NCc1ccc2c(c1)OCO2`, `CC(C)[C@H](NC(=O)N1CCn2c1nc1ccccc12)C(=O)NCc1ccc2c(c1)OCO2` is higher in inhibition: -1.63% for the first, 1.52% for the second.

Compared with `CN(C)S(=O)(=O)c1ccc(N/C=C(\[N+](=O)[O-])S(=O)(=O)c2ccccc2)cc1`, `CCC(=O)Nc1cccc(C2=NOC3(C2)C[C@@H](C(N)=O)N(C(=O)c2cc([N+](=O)[O-])cc([N+](=O)[O-])c2C)C3)c1` (stereo partly drawn) is lower in inhibition: -0.82% for the first, -4.25% for the second.

Compared with `Cc1cc(C)c2cc(CN(Cc3cccs3)Cc3nnnn3CC3CCCO3)c(=O)[nH]c2c1` (stereo not drawn), `Cc1ccc(OCc2nc(C#N)c(N3CCCC3)o2)cc1` is higher in inhibition: -1.42% for the first, 0.61% for the second.

Work on `O=S1(=O)c2c(cccc2N2CC[C@H](O)C2)O[C@@H]2CCN1C2` yielded an inhibition of 4.53%.

`COc1cc(C(=S)N2CCOCC2)ccc1O` was tested, and the inhibition was 14.7% (active).
`COc1ccc(-c2nc(CCNC(=O)c3ccc(Br)o3)cs2)cc1` was tested, and the inhibition was 16.8% (active).
With `O=C(Nc1ccon1)c1sc2ccccc2c1Cl` the inhibition was 15.2% (active).
With `O=C(CSc1nnc(-c2ccccn2)n1-c1ccc(Cl)cc1)Nc1ccccc1-c1ccccc1` the inhibition was 14% (active).
For `C#CCNc1ccc(C(=O)OCC)cc1`, the inhibition was 26.2% (active).
`Cc1nnc2n1N=C(c1ccc3c(c1)NC(=O)CO3)CS2` was tested, and the inhibition was 15.4% (active).
In the case of `CN1C(=O)c2cccc3c(N)ccc(c23)C1=O`, the inhibition is reported as 24.4% (active).
For `Cc1nn(C)cc1N1C(=O)c2cccc3c(N)ccc(c23)C1=O`, the inhibition was 28.7% (active).
In the case of `CC(C)(C)c1cc(CN2CCN(CCC#N)CC2)cc(C(C)(C)C)c1O`, the inhibition is reported as 13.8% (active).
For `CCOc1ccc(Nc2oc(Cc3ccccc3)nc2C#N)cc1`, the inhibition was 14.8% (active).
